According to ChEMBL document CHEMBL4033629, “Synthesis, biological evaluation and molecular modeling of 2-Hydroxyisoquinoline-1,3-dione analogues as inhibitors of HIV reverse transcriptase associated ribonuclease H and polymerase” (Eur J Med Chem, 2017):
pIC50: −log10 of the molar value. Active and inactive are the calls of the source. The rule behind the calls is not given here.

What was measured:
[1] = tested on: Human immunodeficiency virus 1; experiment: Antiviral activity against HIV1 3B infected in human CEM-SS cells assessed as inhibition of viral-induced cytopathic effect at 10 uM by colorimetric method; format: functional, cell-based
Method in brief: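 CEM-SS cells were mixed with HIV-1 IIIB and test compound at 10 µM and incubated 6 days. Virus was pre-titered so that virus control wells lost 70 to 95% of cell viability. Each plate had cell-only, virus, compound toxicity and compound colorimetric control wells. Protection from virus-induced cytopathic effect was read colorimetrically.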

[2] = Inhibition of full length HIV reverse transcriptase polymerase activity; parameters: species or system Human immunodeficiency virus
Method in brief: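 RT was pre-incubated with primer-template duplex before compound was tested. The IC50 is the concentration giving 50% inhibition. It is reported as mean ± SD from three independent experiments for some analogues, and as the mean of two independent experiments for others.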

[3] = Inhibition of full length HIV RT-RNase H activity using 18-nucleotide 3'-fluorescein-labeled RNA/5'-dabsyl-labeled DNA hybrid as substrate; parameters: species or system Human immunodeficiency virus
Method in brief: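 Duplex substrate reports random internal RNA cleavage. A known RNase H inhibitor served as positive control. IC50 is the concentration giving 50% inhibition, reported as the mean of two or three independent experiments.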

SMILES	Activity [1]	pIC50 [2]	pIC50 [3]
O=C1Cc2cc(-c3ccc(F)c(F)c3)ccc2C(=O)N1O	inactive	5.68	5.89
O=C1Cc2cc(-c3ccoc3)ccc2C(=O)N1O	inactive	5.70	5.85
COc1cc2c(cc1-c1ccco1)CC(=O)N(O)C2=O	inactive	5.21	5.80
O=C1Cc2ccc(-c3ccc(F)c(F)c3)cc2C(=O)N1O	inactive	5.55	5.70
COc1cc2c(cc1-c1ccc(F)cc1F)CC(=O)N(O)C2=O	inactive	5.54	5.80
O=C1Cc2c(cccc2-c2ccccc2)C(=O)N1O	inactive	< 4.60	5.85
O=C1Cc2cc(-c3csc4ccccc34)ccc2C(=O)N1O	inactive	5.89	5.96
O=C1Cc2ccc(I)cc2C(=O)N1O	inactive	5.72	5.85
COc1cc2c(cc1-c1ccccc1)CC(=O)N(O)C2=O	inactive	5.09	5.89
O=C1Cc2cc(-c3cccc4c3sc3ccccc34)ccc2C(=O)N1O	inactive	5.80	5.74
O=C1Cc2c(cccc2-c2ccc(F)cc2F)C(=O)N1O	inactive	4.60	5.82
O=C(Nc1ccc2c(c1)CC(=O)N(O)C2=O)c1ccccc1	inactive	6.40	6.70
O=C(Cc1ccccc1)Nc1ccc2c(c1)CC(=O)N(O)C2=O	inactive	5.85	6.70
O=C1Cc2cc(-c3cccs3)ccc2C(=O)N1O	inactive	5.77	5.77
O=C1Cc2ccc(-c3cc4ccccc4o3)cc2C(=O)N1O	inactive	5.80	6.05
O=C1Cc2ccc(-c3ccco3)cc2C(=O)N1O	inactive	5.89	5.92
O=C1Cc2c(Cc3ccc(F)cc3F)cccc2C(=O)N1O	inactive	5.03	6.09
O=C1Cc2ccc(-c3cccs3)cc2C(=O)N1O	inactive	5.60	5.77
O=C1Cc2c(Cc3ccc(Br)cc3)cccc2C(=O)N1O	inactive	5.85	6.22
O=C(Nc1ccc2c(c1)CC(=O)N(O)C2=O)c1ccc(F)cc1	inactive	6.10	6.70
O=C1Cc2cc(-c3cc4ccccc4o3)ccc2C(=O)N1O	inactive	5.82	5.96
COc1cc2c(cc1-c1ccc(F)cc1)CC(=O)N(O)C2=O	inactive	5.43	5.85
O=C1Cc2c(Cc3ccc(C(F)(F)F)cc3)cccc2C(=O)N1O	inactive	5.13	6.08
Cc1ccc(Cc2cccc3c2CC(=O)N(O)C3=O)cc1	inactive	5.10	6.00
O=C1Cc2cc(-c3ccco3)ccc2C(=O)N1O	inactive	5.82	5.96
O=C(Cc1ccc(F)cc1)Nc1ccc2c(c1)CC(=O)N(O)C2=O	inactive	5.77	6.52
O=C1Cc2cc(-c3ccc4c(c3)OCO4)ccc2C(=O)N1O	inactive	5.77	5.92
O=C1Cc2c(cccc2-c2ccco2)C(=O)N1O	inactive	5.68	5.70
